Active and inactive are the calls of the source. The rule behind the calls is not given here.
How the values were obtained:
Mus musculus [1] = assay: Antiamnesic activity in mouse assessed as reversal of scopolamine-induced memory loss at 10 mg/kg, ip treated 20 mins before training session by passive avoidance test; format: functional, organism-based; set-up: dose 10 mg/kg
Summary of the method: (§1)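 Step-through passive avoidance in mice: lit and dark compartments joined by a guillotine door. Entering the dark side drops the mouse 40 cm into 10 °C water, a non-painful punishment. Mice not entering within 60 s at training were excluded. Compound given ip at 1:10 dilution steps […], 20 min before training. Vehicle was saline or saline/DMSO 4:1. Scopolamine 1.5 mg/kg ip immediately after punishment. Retention tested next day. MED is the lowest dose reversing amnesia.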

Mus musculus [2] = species: Mus musculus; assay: Toxicity in mouse assessed as motor coordination after 45 mins by rotarod test; format: organism-based; details: in vivo, 0.75 h
Summary of the method: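 Rota-rod: rod 30 cm long, 15 cm above the base, split into five sections, rotating at 16 rpm. Falls counted over 30 s. Mice with fewer than 3 or more than 6 falls in the pretest were rejected. Performance measured at pretest and 15, 30 and 45 min after test start. Compared with saline-treated mice.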

Mus musculus [3] = species: Mus musculus; assay: Toxicity in mouse assessed as spontaneous motility and inspection activity after 5 mins by hole board test; format: organism-based; details: in vivo
Summary of the method: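 Hole-board: 40 cm square plane with 16 holes of 3 cm, arranged 4×4. Each mouse placed centrally and free to move for […]. Photocells counted locomotion (spontaneous motility) and hole exploration, both as counts in 5 min. Compared with saline-treated mice.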

Mus musculus [4] = assay: Effect on passive avoidance in mouse assessed as latency time to enter dark room in retention session at 10 mg/kg, ip treated 20 mins before training session; format: functional; details: route intraperitoneal
Summary of the method: (§2)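 Same step-through passive avoidance without scopolamine. Punishment is a 40 cm fall into 10 °C water on entering the dark room. Mice not entering within 60 s at training were excluded. Compound given ip at 1:10 dilution steps, 20 min before training, in saline or saline/DMSO 4:1. Controls received an extra saline injection right after training. Latency to enter the dark room recorded at training and at next-day retention.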

Mus musculus [5] = assay: Effect on passive avoidance in mouse assessed as latency time to enter dark room in training session at 10 mg/kg, ip treated 20 mins before training session; format: functional; details: route intraperitoneal; summary of the method: as §2
Mus musculus [6] = species: Mus musculus; assay: Effect on passive avoidance in mouse treated 20 mins before training session; format: functional; details: read-out: MED; summary of the method: as §2
Mus musculus [7] = assay: Antiamnesic activity in scopolamine-induced mouse assessed as latency time to enter dark room in retention session at 0.1 mg/kg, ip treated 20 mins before training session by passive avoidance test; format: functional; details: route intraperitoneal; summary of the method: as §1
Mus musculus [8] = assay: Antiamnesic activity in scopolamine-induced mouse assessed as latency time to enter dark room in training session at 0.1 mg/kg, ip treated 20 mins before training session by passive avoidance test; format: functional; details: route intraperitoneal; summary of the method: as §1
Mus musculus [9] = assay: Antiamnesic activity in ip dosed mouse assessed as reversal of scopolamine-induced memory loss treated 20 mins before training session by passive avoidance test; format: functional; details: read-out: MED; summary of the method: as §1
Mus musculus [10] = assay: Effect on passive avoidance in mouse assessed as latency time to enter dark room in retention session at 0.01 mg/kg, ip treated 20 mins before training session; format: functional; details: route intraperitoneal; summary of the method: as §2
Mus musculus [11] = assay: Effect on passive avoidance in mouse assessed as latency time to enter dark room in training session at 0.01 mg/kg, ip treated 20 mins before training session; format: functional; details: route intraperitoneal; summary of the method: as §2
Mus musculus [12] = assay: Antiamnesic activity in scopolamine-induced mouse assessed as latency time to enter dark room in retention session at 10 mg/kg, ip treated 20 mins before training session by passive avoidance test; format: functional; details: route intraperitoneal; summary of the method: as §1
Mus musculus [13] = assay: Antiamnesic activity in scopolamine-induced mouse assessed as latency time to enter dark room in training session at 10 mg/kg, ip treated 20 mins before training session by passive avoidance test; format: functional; details: route intraperitoneal; summary of the method: as §1
Mus musculus [14] = assay: Antiamnesic activity in scopolamine-induced mouse assessed as latency time to enter dark room in retention session at 0.01 mg/kg, ip treated 20 mins before training session by passive avoidance test; format: functional; details: route intraperitoneal; summary of the method: as §1
Mus musculus [15] = assay: Antiamnesic activity in scopolamine-induced mouse assessed as latency time to enter dark room in training session at 0.01 mg/kg, ip treated 20 mins before training session by passive avoidance test; format: functional; details: route intraperitoneal; summary of the method: as §1
Mus musculus [16] = assay: Effect on passive avoidance in mouse assessed as latency time to enter dark room in training session at 1.0 mg/kg, ip treated 20 mins before training session; format: functional; details: route intraperitoneal; summary of the method: as §2
Mus musculus [17] = assay: Effect on passive avoidance in mouse assessed as latency time to enter dark room in retention session at 1.0 mg/kg, ip treated 20 mins before training session; format: functional; details: route intraperitoneal; summary of the method: as §2
Mus musculus [18] = assay: Antiamnesic activity in scopolamine-induced mouse assessed as latency time to enter dark room in retention session at 1.0 mg/kg, ip treated 20 mins before training session by passive avoidance test; format: functional; details: route intraperitoneal; summary of the method: as §1
Mus musculus [19] = assay: Antiamnesic activity in scopolamine-induced mouse assessed as latency time to enter dark room in training session at 1.0 mg/kg, ip treated 20 mins before training session by passive avoidance test; format: functional; details: route intraperitoneal; summary of the method: as §1
Mus musculus [20] = assay: Effect on passive avoidance in mouse assessed as latency time to enter dark room in retention session at 0.1 mg/kg, ip treated 20 mins before training session; format: functional; details: route intraperitoneal; summary of the method: as §2
Mus musculus [21] = assay: Effect on passive avoidance in mouse assessed as latency time to enter dark room in training session at 0.1 mg/kg, ip treated 20 mins before training session; format: functional; details: route intraperitoneal; summary of the method: as §2

| SMILES | Activity (Mus musculus [1]) | Activity (Mus musculus [2]) | Activity (Mus musculus [3]) | minimal effective dose (Mus musculus [6]) | minimal effective dose (Mus musculus [9]) | other results |
| --- | --- | --- | --- | --- | --- | --- |
| CC(=O)Nc1ccc(NS(=O)(=O)C(C)C)cc1 | inactive | Non-toxic | Non-toxic | – | – | – |
| CCC(=O)N[C@H]1CC[C@@H](NS(=O)(=O)c2ccc(F)cc2)CC1 | – | Non-toxic | Non-toxic | 10 mg/kg | 0.1 mg/kg | Activity (Mus musculus [4]): 162.9 s; Activity (Mus musculus [5]): 25.3 s; Activity (Mus musculus [7]): 89.1 s; Activity (Mus musculus [8]): 16.8 s |
| CCC(=O)Nc1ccc(NS(=O)(=O)C(C)C)cc1 | inactive | Non-toxic | Non-toxic | – | – | – |
| CC(=O)N[C@H]1CC[C@H](NS(=O)(=O)c2ccc(F)cc2)CC1 | – | Non-toxic | Non-toxic | 0.01 mg/kg | 10 mg/kg | Activity (Mus musculus [10]): 52.8 s; Activity (Mus musculus [11]): 19.2 s; Activity (Mus musculus [12]): 26.3 s; Activity (Mus musculus [13]): 17 s |
| CC(C)S(=O)(=O)N(C)c1ccc(N(C)S(=O)(=O)c2ccc(F)cc2)cc1 | – | Non-toxic | Non-toxic | 1 mg/kg | 0.01 mg/kg | Activity (Mus musculus [14]): 70.5 s; Activity (Mus musculus [15]): 18.8 s; Activity (Mus musculus [16]): 30 s; Activity (Mus musculus [17]): 158.6 s |
| CCC(=O)N[C@H]1CC[C@@H](NC(=O)CC)CC1 | – | Non-toxic | Non-toxic | 10 mg/kg | 1 mg/kg | Activity (Mus musculus [4]): 165.2 s; Activity (Mus musculus [5]): 34.8 s; Activity (Mus musculus [18]): 106.2 s; Activity (Mus musculus [19]): 17.8 s |
| CCC(=O)N[C@H]1CC[C@H](NC(=O)CC)CC1 | inactive | Non-toxic | Non-toxic | – | – | – |
| O=C(N[C@H]1CC[C@H](NS(=O)(=O)c2ccc(F)cc2)CC1)c1ccccc1 | inactive | Non-toxic | Non-toxic | – | – | – |
| CC(=O)NC1CCN(S(=O)(=O)c2ccc(F)cc2)CC1 [SAPUNIFIRAM] | – | Non-toxic | Non-toxic | 0.1 mg/kg | 0.01 mg/kg | Activity (Mus musculus [20]): 126.8 s; Activity (Mus musculus [21]): 19.1 s; Activity (Mus musculus [14]): 90.6 s; Activity (Mus musculus [15]): 14.5 s |
| CC(C)S(=O)(=O)N(C)c1ccc(NC(=O)c2ccccc2)cc1 | – | Non-toxic | Non-toxic | – | 0.01 mg/kg | Activity (Mus musculus [14]): 66.7 s; Activity (Mus musculus [15]): 20.6 s |
| CC(C)S(=O)(=O)Nc1ccc(NC(=O)c2ccccc2)cc1 | – | Non-toxic | Non-toxic | 1 mg/kg | 10 mg/kg | Activity (Mus musculus [12]): 88.1 s; Activity (Mus musculus [13]): 16.8 s; Activity (Mus musculus [16]): 22.1 s; Activity (Mus musculus [17]): 116.7 s |
| CC(C)S(=O)(=O)N(C)c1ccc(N(C)C(=O)c2ccccc2)cc1 | – | Non-toxic | Non-toxic | 1 mg/kg | 0.01 mg/kg | Activity (Mus musculus [14]): 91.8 s; Activity (Mus musculus [15]): 20.7 s; Activity (Mus musculus [16]): 19.6 s; Activity (Mus musculus [17]): 123.6 s |
| CC(=O)N[C@H]1CC[C@@H](NS(=O)(=O)c2ccc(F)cc2)CC1 | – | Non-toxic | Non-toxic | 10 mg/kg | 1 mg/kg | Activity (Mus musculus [4]): 156.6 s; Activity (Mus musculus [5]): 32 s; Activity (Mus musculus [18]): 104.5 s; Activity (Mus musculus [19]): 19.1 s |
| CCC(=O)N1CCN2C(=O)c3ccccc3C2C1 (stereo not given) | inactive | Non-toxic | Non-toxic | – | – | – |
| CC(=O)N1CCN2C(=O)c3ccccc3C2C1 (stereo not given) | inactive | Non-toxic | Non-toxic | – | – | – |
| CC(C)S(=O)(=O)N[C@H]1CC[C@H](NC(=O)c2ccccc2)CC1 | inactive | Non-toxic | Non-toxic | – | – | – |
| CC(C)S(=O)(=O)Nc1ccc(N(C)S(=O)(=O)c2ccc(F)cc2)cc1 | – | Non-toxic | Non-toxic | 1 mg/kg | 0.1 mg/kg | Activity (Mus musculus [7]): 103.6 s; Activity (Mus musculus [8]): 20.2 s; Activity (Mus musculus [16]): 26.2 s; Activity (Mus musculus [17]): 149.8 s |
| CCC(=O)Nc1ccc(NS(=O)(=O)c2ccc(F)cc2)cc1 | inactive | Non-toxic | Non-toxic | – | – | – |
| CC(C)S(=O)(=O)N1CCN2C(=O)CCC2C1 (stereo not given) | – | Non-toxic | Non-toxic | 10 mg/kg | – | Activity (Mus musculus [4]): 61.5 s; Activity (Mus musculus [5]): 13.6 s |
| CC(C)S(=O)(=O)N1CCN2C(=O)c3ccccc3C2C1 (stereo not given) | – | Non-toxic | Non-toxic | – | 1 mg/kg | Activity (Mus musculus [18]): 85.5 s; Activity (Mus musculus [19]): 16.3 s |
| CC(C)S(=O)(=O)Nc1ccc(N(C)C(=O)c2ccccc2)cc1 | – | Non-toxic | Non-toxic | 0.1 mg/kg | 0.1 mg/kg | Activity (Mus musculus [20]): 121 s; Activity (Mus musculus [21]): 17.3 s; Activity (Mus musculus [7]): 75.9 s; Activity (Mus musculus [8]): 21.6 s |
| O=C(Nc1ccc(NS(=O)(=O)c2ccc(F)cc2)cc1)c1ccccc1 | inactive | Non-toxic | Non-toxic | – | – | – |
| CC(=O)N[C@H]1CC[C@H](NC(=O)c2ccccc2)CC1 | inactive | Non-toxic | Non-toxic | – | – | – |
| CC(=O)Nc1ccc(NC(=O)c2ccccc2)cc1 | inactive | Non-toxic | Non-toxic | – | – | – |
| CC(=O)N1CCN(C(=O)c2ccccc2)CC1 | – | Non-toxic | Non-toxic | – | 10 mg/kg | Activity (Mus musculus [12]): 119 s; Activity (Mus musculus [13]): 11.3 s |
| CC(=O)Nc1ccc(NS(=O)(=O)c2ccc(F)cc2)cc1 | inactive | Non-toxic | Non-toxic | – | – | – |
| O=C1c2ccccc2C2CN(S(=O)(=O)c3ccc(F)cc3)CCN12 (stereo not given) | – | Non-toxic | Non-toxic | – | 0.1 mg/kg | Activity (Mus musculus [7]): 74.5 s; Activity (Mus musculus [8]): 15.6 s |
| CCC(=O)N[C@H]1CC[C@H](NS(=O)(=O)c2ccc(F)cc2)CC1 | – | Non-toxic | Non-toxic | 0.1 mg/kg | 1 mg/kg | Activity (Mus musculus [20]): 56.3 s; Activity (Mus musculus [21]): 16.9 s; Activity (Mus musculus [18]): 16.4 s; Activity (Mus musculus [19]): 17.5 s |
| CC(C)S(=O)(=O)Nc1ccc(NS(=O)(=O)c2ccc(F)cc2)cc1 | – | Non-toxic | Non-toxic | 10 mg/kg | 1 mg/kg | Activity (Mus musculus [4]): 125.2 s; Activity (Mus musculus [5]): 21.1 s; Activity (Mus musculus [18]): 76.3 s; Activity (Mus musculus [19]): 19.1 s |
| CCC(=O)N[C@H]1CC[C@H](NC(=O)c2ccccc2)CC1 | inactive | Non-toxic | Non-toxic | – | – | – |
